Screening data deposited in PubChem by Broad Institute.
NSD2 HMT inh: inhibitors of human histone methyltransferase NSD2. NSD2 peptide methylation, AlphaScreen, 120 min. inhibition, % at 12.5 µM. O96028. 310,000 tested, 0.54% active; in the data active means inhibition above about 50%
Casp6 inh: caspase-6 (human) enzyme inhibition. purified caspase-6, Z-VEID-R110 cleavage fluorescence. 350,000 tested, 0.53% active. inhibition, % at 12.5 µM;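 active means mean inhibition across replicates at least about 35%, with every replicate also reaching that limit, limit read from the data; inconclusive means only one of the two criteria met; inactive means neither criterion met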;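 further: 0% = median of neutral control wells and 100% = no fluorescence left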
Target sequence (P55212 24-179 limits assumed): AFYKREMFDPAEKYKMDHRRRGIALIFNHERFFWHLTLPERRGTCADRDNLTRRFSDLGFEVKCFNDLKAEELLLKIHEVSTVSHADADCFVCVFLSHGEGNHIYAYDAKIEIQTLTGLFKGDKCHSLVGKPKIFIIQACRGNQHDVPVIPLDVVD
Target sequence (P55212 194-293 limits assumed): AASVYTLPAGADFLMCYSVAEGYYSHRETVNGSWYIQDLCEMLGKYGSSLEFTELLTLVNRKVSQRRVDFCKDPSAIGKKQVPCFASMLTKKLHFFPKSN
Wnt bcat act: activators of Wnt/beta-catenin signaling; 300,000 tested, 1.2% active; Wnt/beta-catenin reporter cell assay, activator, plate reader; activation, % at 9.35 µM; in the data active means activation above about 30%, passing the limit was not always enough; inconclusive means no clear call, values can overlap the other calls;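 further: 0% = neutral control wells and 100% = positive control wells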
esBAF inh: SWI/SNF esBAF complex inhibition | AID 602393 | 350,000 tested, 2% active | mouse ES cells, Bmi1-luciferase knock-in reporter, 24 h; 100% = twice the neutral-well signal | reporter increase, % at 12.5 µM; in the data active means activation above about 40%; inconclusive means no clear call, values can overlap the other calls;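 further: 0% = median of the plate's neutral control wells and 100% = double that signal; a rise in the Bmi1 reporter signal indicates esBAF inhibition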
XiGFP reactiv: reactivates the inactive X chromosome in mouse fibroblasts | XiGFP mouse fibroblasts, % GFP-positive cells imaging, 3 d; cells co-treated with 5-aza-dC sensitizer; scaled so ellipticine positive control = 100% | activation, % at 7.58 µM | 360,000 tested, 0.055% active;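 active means mean normalized replicate activation at least 10% and every replicate at or above 10%; inconclusive means only one of the two criteria met; inactive means mean below 10% and not all replicates reach 10%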;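 further: 0% = median of on-plate neutral control wells and 100% = ellipticine 6 µM median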
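Assay system: SV40-immortalized XiGFP fibroblast cells, line 68-5-11; buffer or medium: DMEM plus 5-aza-dC sensitizer; compound: one concentration, pinned; timing: compounds 3 days, fix/stain 15 min at room temperature; benchmarks: positive control ellipticine, 6 µM final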
MITF TRPM1 HTS: activators of MITF-driven TRPM1 promoter activity in SK-MEL-5 cells; activation, % at 12.5 µM; AID 588334; SK-MEL-5 TRPM1-promoter luciferase, 24 h; % of positive control, neutral wells = 0; 300,000 tested, 0.75% active;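 active means mean activation of at least 80% with every replicate also reaching 80%; inconclusive means mean reaches 80% but some replicate falls short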;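 further: 0% = neutral control wells and 100% = parthenolide positive control wells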
Numbers without * were called inactive; ? = inconclusive; · = no result shown. A selection: hits, their analogues and other compounds. The true share with any hit is near 3%.

SMILES | NSD2 HMT inh | Casp6 inh | Wnt bcat act | esBAF inh | XiGFP reactiv | MITF TRPM1 HTS
CCCCc1ccc(NC(=O)CC(C)C)cc1 | 1.3 | -1.2 | -9.6 | 47.8* | 0.5 | 61.9
O=C1c2ccccc2NC(c2cccc(Cl)c2)N1N=C1CCCCCC1 (configuration not stated) | -2.7 | · | ? | 55.4* | · | 91.7*
Cc1ccc(N/N=C/C=C/c2ccco2)cc1 | -2.4 | -0.6 | 26.7 | · | 0.3 | 99.1*
O=C(Nc1ncc(Cc2ccccc2Cl)s1)C1CCCO1 (configuration not stated) | 1.5 | · | 9.8 | 71.4* | · | 73.4
Fc1ccccc1C1CCN(Cc2nc(CC3CC3)no2)C1 (configuration not stated) | -6.4 | 1.7 | 44.3* | · | 0.1 | 45.5
CN(Cc1ccccc1F)Cc1cc(=O)oc2cc(O)c(Cl)cc12 | -16.5 | 1.1 | -1.8 | 6.3 | 0.0 | 9.9
C[C@H]1CN([C@@H](C)CO)S(=O)(=O)c2ccc(-c3ccccc3)cc2O[C@H]1CN(C)C(=O)c1ccc2c(c1)OCO2 | · | -5.4 | · | -2.4 | -0.6 | ·
O=C(O)c1ccc(N2C(=O)c3cccc4c(C(=O)O)ccc(c34)C2=O)cc1 | 2.7 | 53.4* | 0.9 | · | 0.1 | 4.1
Cc1noc(C)c1NC(=O)NCC[C@H]1CC[C@H](NC(=O)Nc2cccc(Cl)c2)[C@@H](CO)O1 | · | -203.1 | · | 2.0 | -0.1 | ·
Cc1cccc(-c2nc(C#N)c(NCc3ccco3)o2)c1 | 17.1 | 0.8 | 31.8* | 58.6* | -0.1 | ·
COc1ccc(NC(=O)Nc2ccc3c(c2)CC(=O)N([C@H](C)CO)C[C@H](C)[C@@H](CN(C)Cc2ccc(Cl)c(Cl)c2)O3)cc1 | · | · | · | -1.4 | 0.0 | ·
O=C(c1cc2ccccc2oc1=O)N1CCN(c2ncccn2)CC1 | -1.8 | · | · | 70.4* | · | ·
CCC(=O)N1C[C@@H](C)[C@H](OC)CN(C)C(=O)c2ccc(NC(=O)C3CCOCC3)cc2OC[C@H]1C | · | · | · | -5.7 | -0.3 | ·
Cc1c(-c2ccc(Br)cc2)[n+](=O)c2c(n1[O-])CCCCC2 | -0.9 | 1.5 | 36.5* | · | 0.1 | ·
Cc1cccc(NC(=O)Nc2ccc3c(c2)C(=O)N(C)[C@H]2CC[C@H](CC(=O)NCc4ccccc4Cl)O[C@@H]2CO3)c1 | · | · | · | 6.3 | 0.1 | ·
Cc1ccc2nc(SCc3nc4ccccc4c(=O)[nH]3)[nH]c2c1 | 2.5 | 3.7 | 10.7 | 51.2* | 0.0 | 34.8
Cc1ccc(S(=O)(=O)Nc2ccc3c(c2)CC(=O)N([C@H](C)CO)C[C@H](C)[C@@H](CN(C)Cc2ccccc2)O3)cc1 | · | 3.2 | · | 3.9 | -1.1 | ·
COc1ccc(CN=Cc2c(O)[nH]c3ccccc23)cc1 | 12.7 | 1.2 | 3.0 | · | 0.0 | 12.4
CC(CC(=O)c1cccs1)CC(=O)c1cccs1 | -3.6 | -8.2 | 14.7 | 70.0* | · | 68.8
CC(=O)Nc1ccc2c(c1)CC(=O)N(C)C[C@H](C)[C@@H](CN(C)S(C)(=O)=O)O2 | · | · | · | · | 0.1 | ·
Oc1ccc(/C=N/N2CCCCC2)c(O)c1 | 5.6 | 2.3 | 12.1 | 28.4 | 0.1 | ·
CO[C@@H]1CC[C@@H]2CCOc3c(C#N)cccc3C(=O)N(C)[C@H](C)C(=O)N(C)C[C@@H]1O2 | · | 3.1 | · | 0.6 | 0.0 | ·
Cc1ccc(Cl)cc1-c1cc(C(=O)NCc2ccc(C(F)(F)F)cc2)[nH]n1 | -3.7 | -4.1 | -0.2 | 7.8 | 0.1 | ·
COc1ccc(C(=O)OCC(=O)c2c[nH]c3ccccc23)c(OC)c1 | -0.9 | -1.1 | 36.1* | 75.2* | 0.1 | 68.9
COc1ccc2c3c(n(C)c2c1)[C@@H](CO)N(C(=O)Nc1ccc(F)cc1)CC31CCN(C(=O)CN2CCOCC2)CC1 | · | 7.3 | · | · | 0.4 | ·
SMILES | NSD2 HMT inh | Casp6 inh | Wnt bcat act | esBAF inh | XiGFP reactiv | MITF TRPM1 HTS
COc1ccc(-c2ccc(C(=O)Nc3ccc4c(c3)OCO4)c3occc23)c(C)c1 | -1.4 | 0.5 | 3.0 | 59.2* | 0.1 | ·
CCCNC(=O)Nc1ccc2c(c1)C(=O)N(C)C[C@@H](OC)[C@@H](C)CN(Cc1ccccn1)[C@H](C)CO2 | · | · | · | 2.6 | -0.7 | ·
O=C(N/N=C/C=C/c1ccccc1[N+](=O)[O-])c1ccncc1 | 0.6 | 2.1 | -1.1 | · | 0.5 | ·
Cc1oc(-c2ccc(Cl)cc2)nc1CS(=O)CC(=O)NCc1ccc2c(c1)OCO2 (configuration not stated) | · | -0.5 | 0.8 | -1.9 | 0.0 | -13.9
c1ccc(SCc2nc(-c3ccncc3)no2)cc1 | -0.6 | 1.4 | 26.3 | 14.5 | · | 91.1*
CO[C@@H]1CN(C)C(=O)c2cc(NC(=O)c3cc(C)on3)ccc2OC[C@H](C)NC[C@@H]1C | · | · | · | -8.2 | 0.1 | ·
O=[N+]([O-])c1ccc(-c2nn(-c3ccccc3)cc2/C=N/n2c(-c3ccncc3)n[nH]c2=S)cc1 | 8.0 | -3.2 | 1.7 | · | -0.1 | ·
Cc1cc(N2CCN(C)CC2)nc2ccc(NC(=S)NCCCN3CCc4ccccc4C3)cc12 | · | -135.7 | -2.4 | · | 2.9 | -10.5
COCC(=O)N1CCC2(CC1)CN(C(=O)NC1CCCC1)[C@H](CO)c1c2c2ccc(OC)cc2n1C | · | 1.9 | · | · | -0.1 | ·
O=C1c2ccccc2CN1CCSC(=S)N1CCOCC1 | 29.0 | -0.1 | 41.2* | · | 0.0 | 53.9
COc1ccc(-c2cc(=O)c3ccccc3o2)cc1 | · | -0.7 | -2.0 | 62.8* | · | 70.2
COc1cc(C)ccc1OCc1cc(C(=O)NC(C)Cn2cncn2)no1 (configuration not stated) | -3.2 | -5.4 | 18.7 | 77.6* | 0.2 | 122.5*
CCOC(=O)c1c(C)[nH]c(N=Nc2ccc(OC)cc2)c1C | 6.1 | -4.0 | 53.7* | · | ? | 129.0*
O=C(NCCc1ccc(F)cc1)NC12CC3CC(CC(C3)C1)C2 | -0.7 | -1.3 | 52.1* | 71.5* | 0.1 | 58.3
C[C@@H]1CC=CC[C@@H](c2ccc3c(c2)OCO3)NC(=O)[C@H](C)N(C)C(=O)c2ccccc2O1 (mixture of isomers) | · | · | · | · | 0.1 | ·
CCOC(=O)c1c(C)[nH]c2cc(Br)c(O)cc12 | 0.0 | · | 48.3* | 53.7* | · | ·
Cc1nc2ccc(NC(=O)Cc3cccc(F)c3)cc2s1 | -1.8 | 1.4 | 0.1 | · | 3.5 | -4.4
Cc1cc(=O)cc(C)n1-c1ccc(Cl)cc1 | -2.3 | 0.7 | -0.6 | · | 0.1 | -4.5
Cn1cccc1/C=C1\Cc2ccccc2C1=O | · | 0.4 | 62.8* | 53.5* | -0.1 | 58.9
COCC(=O)N1[C@H](CO)[C@H](c2ccccc2)C12CN(C(=O)c1cccc(F)c1)C2 | · | -2.0 | · | · | 0.4 | ·
O=C(O)c1cccc(Nc2nc(-c3cc4ccccc4oc3=O)cs2)c1 | -3.1 | 3.8 | 8.3 | 50.9* | 0.0 | 16.1
COc1cc(Br)cc(/C=C/c2ccc3cccc(O)c3n2)c1OC | -2.1 | -4.8 | 1.5 | 9.2 | 0.0 | -21.9
C[C@@H]1CN([C@@H](C)CO)C(=O)c2cc(NC(=O)Nc3ccc4c(c3)OCO4)ccc2O[C@@H]1CN(C)Cc1ccc(Cl)c(Cl)c1 | · | 0.4 | · | 6.7 | 0.0 | ·
CCC(=O)N1CCC2(CC1)CN(S(=O)(=O)c1ccccc1)[C@H](CO)c1[nH]c3cc(OC)ccc3c12 | · | 1.8 | · | · | 0.4 | ·
O=C(Nc1cccc(Cl)c1)c1csc([C@H]2C[C@H](O)[C@@H](CO)O2)n1 | -1.8 | -1.0 | ? | 64.6* | -0.1 | ·
C1CCc2nc3c(nc2C1)CCCC3 | · | -2.6 | -1.0 | -10.6 | · | 4.2
CO[C@H]1CN(C)C(=O)c2ccc(NS(=O)(=O)c3cccc(F)c3)cc2OC[C@H](C)NC[C@H]1C | · | -0.2 | · | -0.2 | 0.0 | ·
Cc1nc(C)c(-c2csc(Nc3cccc(O)c3)n2)s1 | 1.8 | -3.2 | 84.5* | · | 0.0 | 41.6
